Screens (PubChem)
CHO-K1 Ca ag: counter-screen for M1 agonists: effect in parental CHO-K1 cells | Fluo-8 calcium fluorescence; scaled to maximal ATP response, vehicle zero | activation, % at 3 µM | 0.48% of 360,000 active; in the data active means activation above about 15%;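 further: untransfected CHO-K1 host cells lacking M1 receptor as counterscreen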
OX1R antag-1: antagonists of human orexin 1 receptor (OX1R). Orexin/Hypocretin receptor type 1 (Homo sapiens), O43613. inhibition, % at 6.6 µM. AID 485270, 2010. OX1R-expressing cells, FRET antagonist read-out. 1.8% of 330,000 active; in the data active means inhibition mostly above about 38%, no sharp cut-off; inactive means mostly below about 40%;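 further: 0% = agonist challenge alone and 100% = reference antagonist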
Target sequence (O43613 whole entry, looked up): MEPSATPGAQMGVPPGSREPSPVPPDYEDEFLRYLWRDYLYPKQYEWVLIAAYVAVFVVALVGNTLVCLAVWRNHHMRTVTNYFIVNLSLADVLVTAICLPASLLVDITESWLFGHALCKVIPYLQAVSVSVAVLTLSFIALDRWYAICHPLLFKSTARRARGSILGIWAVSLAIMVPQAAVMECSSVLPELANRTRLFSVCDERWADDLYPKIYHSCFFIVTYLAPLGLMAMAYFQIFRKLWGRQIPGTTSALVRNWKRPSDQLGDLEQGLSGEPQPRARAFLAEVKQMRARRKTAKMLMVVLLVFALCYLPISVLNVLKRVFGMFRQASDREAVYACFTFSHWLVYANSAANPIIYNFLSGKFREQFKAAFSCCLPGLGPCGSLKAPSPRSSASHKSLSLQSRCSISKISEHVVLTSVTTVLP
OX1R antag-2: OX1R (HCRTR1) antagonists, primary screen, fluorescence, CHO/OX1R cells, Fluo-8 calcium, orexin A; Fluo-8 calcium fluorescence; inhibition, % at 5 µM; 0.43% of 330,000 active; AID 434989, 2010;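 active means inhibition above its plate's threshold, mean inhibition of all tested compounds on the plate plus 3 SD, cut at about 37% in these data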;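 further: 0% = orexin A challenge wells and 100% = SB-334867-A antagonist wells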
CHO-K1 Ca antag: nonselective inhibitor or artifact in parental CHO-K1 cells | ATP-induced calcium, Fluo-8 fluorescence | 0.6% of 360,000 active | inhibition, % at 3 µM;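 active means inhibition above a per-plate cutoff, the plate's mean sample inhibition plus 3 SD, cut at about 24% in these data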;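 further: 0% = DMSO plus EC80 ATP and 100% = DMSO alone without ATP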
CHO parental Ca: ATP-evoked calcium signal inhibitors, parental CHO, primary screen, counter-screen for OX1R antagonist project, cell-based, fluorescence, Fluo-8 calcium dye; parental CHO-K1, ATP-induced calcium, Fluo-8 fluorescence; inhibition, % at 5.6 µM; 0.63% of 330,000 active; AID 463079, 2010;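 active means inhibition above that plate's mean sample inhibition plus 3 SD, cut at about 26% in these data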;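 further: 0% = ATP-challenged DMSO wells and 100% = DMSO wells without ATP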
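Test system: untransfected parental CHO cell line. Compound: one dose, 5.6 µM nominal. Detection: intracellular calcium via Fluo-8 no-wash fluorescent dye. Measure: % inhibition. Benchmarks: ATP-challenged DMSO wells low, unchallenged DMSO wells high.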
M1 PAM parental: nonselective calcium activators in parental CHO-K1 cells, primary screen, counter-screen for M1 PAM project, cell-based, Fluo-8 calcium fluorescence, full deck, 1536-well. ATP EC20; 0% at ATP EC20, 100% at ATP max. activation, % at 3 µM. 0.02% of 360,000 active. AID 602247, 2012;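 active means activation above the run cutoff, the mean activation of all test compounds plus 3 SD, cut at about 40% in these data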;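 further: peak over basal fluorescence ratio in a 140 s read after ATP addition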
Active calls of the source: *; / = no result given. This is a sample that favours compounds with a hit; in the whole collection about 2.9% have one here.

SMILES	CHO-K1 Ca ag	OX1R antag-1	OX1R antag-2	CHO-K1 Ca antag	CHO parental Ca	M1 PAM parental
C#CCOCCOCCOCCNc1nc(N2CCN(C(=O)CCCCCCCCCCNC(=O)[C@H](CCCCN)n3cc(C[C@@H](C)CC)nn3)CC2)nc(N2CCN(C(=O)CCCCCCCCCCNC(=O)[C@H](CCCCN)n3cc(C[C@@H](C)CC)nn3)CC2)n1	0	-9	33	3	101*	2
Cc1sc2ncnc(N3CCC(C(=O)Nc4ccc(OC(F)F)c(Cl)c4)CC3)c2c1C	0	30*	17	-8	-8	4
COc1ccc(-c2n[nH]c(C)c2-c2ccc(Cl)cc2)c(O)c1OC	5	69	-8	27*	-10	3
COCCN(C(=O)COC(=O)c1ccccc1NCc1ccco1)c1c(N)n(Cc2ccccc2)c(=O)[nH]c1=O	0	42*	-8	-8	-21	8
CCOC(=O)c1ccc([N+](=O)[O-])c(CS(=O)(=O)c2ccc(Cl)cc2)c1	7	16	-17	-15	-5	18
O=C(c1ccccc1)c1ccc(C(=O)N2CCCC(C(F)(F)F)C2)cc1 (centres undefined)	1	17	-22	-5	-6	14
CCCSc1nsc(NC(=O)Nc2ccc(F)cc2F)n1	5	45	-20	7	22	-3
NC(=O)C1(Nc2ccc(-c3ccc(Br)cc3)cc2)CCCC1	0	/	/	-18	/	18
CCc1ccc([C@@H]2CC=C(C(=O)O)[C@H](c3ccc(C)cc3)N2S(=O)(=O)c2ccc(C)cc2)cc1	0	26	-2	5	-6	-1
O=C1NC[C@@H](CCCCN2CCN(CCc3ccc(O)cc3)C(=O)C2=O)N(CCc2ccc(O)cc2)C1=O	0	/	/	-6	/	-4
COc1ccc(CNC(=O)CN(Cc2ccc(C)cc2)C(=O)c2csnn2)cc1	2	35	-15	-13	-14	1
CCc1ccc([C@@H]2CC=C(C(=O)O)[C@H](c3ccc(Cl)cc3)N2S(=O)(=O)c2ccc(C)cc2)cc1	0	30	6	-6	6	3
COc1cccc(CN2CCN(C(=O)c3ccc(-c4ccccc4)cc3)CC2)c1OC	16*	4	-29	10	-17	10
CCCC(=O)OCCNc1cc(SCc2ccco2)c2nonc2c1[N+](=O)[O-]	-1	68*	-19	-1	-14	10
COc1cccc2cc(C(=O)C3=C(O)C(=O)N(CCN4CCOCC4)C3c3cccc(Cl)c3)oc12 (centres undefined)	-1	9	-18	27*	-23	8
CCn1c(=O)n(CC)c2cc(N3CCCC3)c(NC(=O)c3ccc(C)c([N+](=O)[O-])c3)cc21	0	10	-36	3	-25	3
O=[N+]([O-])c1cc(Oc2cccnc2)cc([N+](=O)[O-])c1	0	75*	-15	3	-4	7
C[C@H](CO)N1C[C@H](C)[C@@H](CN(C)Cc2ccccc2C(=O)O)OCc2cnnn2CCCC1=O	1	/	/	-8	/	9
O=C(CSc1nnc2ccccn12)NC(=O)c1cccc([N+](=O)[O-])c1	0	43*	-13	-5	0	-7
CC(C)OC(=O)c1ccc2nc3ccccc3nc2c1	1	-3	-14	-14	-8	5
O=C(CS(=O)CC(=O)Nc1cccnc1)Nc1ccc(F)cc1 (centres undefined)	2	9	-9	-14	0	16
Cc1ccc(S(=O)(=O)N2CCN(C(=O)COC(=O)CCOc3cc(C)ccc3C)CC2)cc1	12	22	1	12	58*	-3
CN(C)S(=O)(=O)c1cccc(COC(=O)c2ccc3c(c2)OCO3)c1	6	22	-9	1	-7	-10
COc1ccc(NC(=S)N2CCC(NC(=O)C3CCCCC3)CC2)cc1	0	6	-12	10	-6	-10
CSc1cccc(NC(=S)N(CCC(C)C)C(C)c2ccncc2)c1 (centres undefined)	3	13	-29	11	-12	-21
SMILES	CHO-K1 Ca ag	OX1R antag-1	OX1R antag-2	CHO-K1 Ca antag	CHO parental Ca	M1 PAM parental
Nc1c(Cl)ncnc1N/N=C/c1cccc(O)c1	0	72*	-15	-5	-10	14
O=C(CN1CCN(Cc2ccccc2Cl)CC1)N/N=C/c1ccco1	17*	12	-22	1	-13	10
CCOC(=O)c1cc(=O)c2ccc(OCC(=O)Nc3ccc(F)cc3)cc2o1	25*	14	-25	-1	-3	10
c1ccc2[nH]c(CSc3nc4ccccc4s3)nc2c1	3	72*	8	2	-21	1
O=C(Nc1cccc(S(=O)(=O)NC2=NCCC2)c1)C1CCC1	0	23	-14	-11	-9	18
Cn1nc(N)c2ncc(-c3ccc(Cl)cc3)nc21	-1	/	/	3	/	4
CC1(O)C(c2ccccc2)=Nc2ccccc21 (centres undefined)	1	/	/	5	/	12
N=c1c(C(=O)NCC2CCCO2)cc2c(=O)n3ccccc3nc2n1Cc1ccc(Cl)cc1 (centres undefined)	2	39	-12	-9	-3	3
COc1cc(C(C)=O)ccc1OCC(=O)Nc1ccc(C)c(S(=O)(=O)N2CCCCCC2)c1	16*	29	53*	8	33*	-16
O=C(CN1C(=O)c2cccc([N+](=O)[O-])c2C1=O)NCc1ccccc1	1	19	-16	-15	-12	13
COC(=O)c1ccc(COc2ccc(/C=N/NC(N)=S)cc2)o1	14	7	0	10	-9	-3
Cc1ccc2c(c1)C(=NC1CCCCC1)c1cc3ccccc3nc1-2	1	75*	17	-2	-14	9
N#CC1=C(N)Oc2nc(-c3ccccc3)[nH]c2C1c1cccnc1 (centres undefined)	0	28	-12	32*	-9	-7
CC1=C(C#N)C(C(F)(F)F)(C(F)(F)F)N=C(c2ccco2)N1	16*	13	-4	-1	9	13
CC(C)(C)c1ccc(NC(=O)COc2ccc(-n3ccnc3)cc2)cc1	10	38	62*	17	44*	1
COc1cc2c3c(c1)C1(C(=O)N3C(C)(C)C=C2C)C(C#N)=C(N)Oc2cc(O)ccc21 (centres undefined)	0	7	-22	-3	-13	5
CC(=O)c1ccc(NC(=O)CCS(=O)(=O)c2ccc3c(c2)n(C)c(=O)c(=O)n3C)cc1	1	6	-7	-10	-2	27
COc1ccc2cc3cc(C(=O)N4CCCCCC4)oc3nc2c1	1	57*	2	-10	-10	16
O=C(NCc1ccc(F)cc1)Nc1cccc(Cl)c1	5	30	-3	31*	11	-15
